Values without a mark were called inactive. The source made the active and inactive calls.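 Rule for the calls: active = inhibition above 10%; inactive = the rest.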
biological target: Hexokinase-4 (Homo sapiens) (UniProt P35557); experiment: human glucokinase inhibition, counter-screen for TbHK1 inhibitor project, biochemical, recombinant hGlck (AID 492951); settings: G6PDH-coupled NADH absorbance 340 nm, at 10 µM; hits give high values
In short: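 Test system: recombinant human glucokinase, G6PDH-coupled; Medium: pH 7.9 TEA buffer, MgCl2, NAD+; Also added: 20 mM glucose as reaction starter, plus 1 mM ATP; Compound dosing: single final test compound dose of 10 µM; Schedule: 10 min preincubation at room temperature; Measured by: NADH formation by absorbance at 340 nm; Repeats: triplicate.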

Hexokinase-4 (Homo sapiens), sequence (P35557 whole entry, looked up): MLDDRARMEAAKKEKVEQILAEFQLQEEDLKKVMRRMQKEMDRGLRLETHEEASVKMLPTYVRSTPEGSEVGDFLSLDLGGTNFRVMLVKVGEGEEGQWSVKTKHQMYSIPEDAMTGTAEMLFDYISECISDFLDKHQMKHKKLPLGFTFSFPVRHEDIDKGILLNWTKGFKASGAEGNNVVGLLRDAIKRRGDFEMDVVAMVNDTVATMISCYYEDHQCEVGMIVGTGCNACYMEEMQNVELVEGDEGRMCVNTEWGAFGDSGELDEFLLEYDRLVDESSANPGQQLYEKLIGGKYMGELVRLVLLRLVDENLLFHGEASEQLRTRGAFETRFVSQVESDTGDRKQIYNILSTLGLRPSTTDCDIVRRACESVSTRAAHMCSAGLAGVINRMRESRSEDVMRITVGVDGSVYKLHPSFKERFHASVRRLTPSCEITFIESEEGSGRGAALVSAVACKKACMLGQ

Compound | inhibition | outcome
COc1ccc(C(=O)Nc2cc(C(F)(F)F)ccc2C(=O)O)cc1 | 10.5% (active) | –
CN(C)c1ccc(C(=O)Nc2cc(Cl)ccc2C(=O)O)cc1 | – | inactive
COc1ccc(CC(=O)Nc2cc(Cl)ccc2C(=O)O)cc1 | – | inactive
COc1ccc(C(=O)NCC(=O)O)cc1 | 20.5% (active) | –
COC(=O)c1ccc(Cl)cc1NC(=O)c1ccc(Cl)cc1 | – | inactive
CC(C(=O)Nc1ccccc1)n1sc2ccccc2c1=O (stereo not drawn) | 9.6% | –
COc1cccc(CC(=O)Nc2cc(Cl)ccc2C(=O)O)c1 | – | inactive
O=C(Cn1sc2cc(F)ccc2c1=O)Nc1ccccc1 | 39.6% (active) | –
O=c1c2ccccc2sn1-c1cccc(F)c1 | 28.2% (active) | –
COc1ccc(C(=O)Nc2c(C(=O)O)ccc(Cl)c2Cl)cc1 | 10.6% | –
COC(=O)c1ccc(Cl)cc1NS(=O)(=O)c1ccc(OC)cc1 | – | inactive
CCOC(=O)c1ccncc1NC(=O)c1ccc(OC)cc1 | – | inactive
COc1ccc(C(=O)Nc2ccc(Cl)cc2C(=O)O)cc1 | – | inactive
O=C(Nc1cc(Cl)ccc1C(=O)O)c1ccoc1 | – | inactive
COc1cccc(-n2sc3ccccc3c2=O)c1 | 49.9% (active) | –
CC(C)Cc1ccc(C(=O)Nc2cc(Cl)ccc2C(=O)O)cc1 | 19.5% (active) | –
CC(C)(C)c1ccc(C(=O)N2CCC(=O)c3ccc(Cl)cc32)cc1 | – | inactive
O=C(Nc1cc(Cl)ccc1C(=O)O)c1ccc2ccccc2c1 | 11.5% (active) | –
O=C(O)c1ccc(Cl)cc1NC(=O)c1coc2ccccc12 | – | inactive

Compound | inhibition | outcome
O=C1c2ccccc2S(=O)N1c1cccc(F)c1 (stereo not drawn) | 8.84% | –
CN(C)c1cccc(NC(=O)Cn2sc3ccccc3c2=O)c1 | 16.7% (active) | –
COc1ccc(C(=O)Nc2cc(Cl)ccc2C#N)cc1 | – | inactive
COc1ccc(C(=O)Nc2cc(-c3ccccc3)ccc2C(=O)O)cc1 | – | inactive
CC(C)(C)c1ccc(C(=O)Nc2cc(Cl)c(F)cc2C(=O)O)cc1 | – | inactive
O=C(Nc1cc(Cl)ccc1C(=O)O)c1ccc(Cc2ccccc2)cc1 | – | inactive
O=C(O)c1ccccc1NC(=O)c1ccccc1C(=O)O | – | inactive
COc1ccc(C(=O)Nc2cc(Cl)ccc2O)cc1 | 22.2% (active) | –
Cc1ccccc1-n1sc2cc(F)ccc2c1=O | – | inactive
O=C1c2cc(Br)ccc2S(=O)N1c1ccccc1 (stereo not drawn) | – | inactive
O=C(Cn1sc2ccccc2c1=O)Nc1cccc(C(F)(F)F)c1 | 9.3% | –
Cc1cc(C(C#N)c2ccc(Cl)cc2)c(Cl)cc1NC(=O)c1cc(I)cc(I)c1O (stereo not drawn) | 24.3% (active) | –
O=c1c2cc(N3CCOCC3)ccc2sn1-c1ccccc1 | – | inactive
Cc1ccc(-n2sc3ccccc3c2=O)cc1 | 26.1% (active) | –
O=C(Cn1sc2ccccc2c1=O)Nc1ccc(Cl)cc1 | – | inactive
COc1ccc(C(=O)Nc2cc(Cl)ccc2C(N)=O)cc1 | 17.9% (active) | –
O=C(Cn1sc2ccccc2c1=O)Nc1cccc(F)c1 | 14.3% (active) | –
COc1ccccc1NC(=O)Cn1sc2ccccc2c1=O | 8.4% | –
CN(Cc1ccccc1)C(=O)Cn1sc2ccccc2c1=O | 30.6% (active) | –
